Assay results: ChEMBL document CHEMBL4689842, “EUbOPEN Chemogenomics Library wave 1” (2021)

Legend:
HEK-293T = assay: Multiplex assay against HEK293T; type: toxicity, cell-based; conditions: human;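 as to Population Tubulin-Different-Phenotype (%): share of the cells with healthy nuclei that show this phenotype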
In short: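 At seeding, live cells were stained with Hoechst33342, BioTracker Green Microtubule Cytoskeleton Dye, MitoTracker Red and Annexin V Alexa Fluor 680. After compound addition they were imaged on a CQ1 microscope at 37°C and 5% CO2, and CellPathfinder machine-learning gating sorted them into Hoechst high-intensity objects or normal cells, with normal cells further split into healthy, pyknosed or fragmented nuclei and pyknosed cells into mitotic or apoptotic. Tubulin, mitochondrial-mass and membrane-permeability phenotypes are given as per cents of cells with healthy nuclei.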

Fibroblast = assay: Incucyte cell viability with human fibroblast; type: toxicity, cell-based; conditions: 10 µM, compound concentration 10 uM; also: filed as whole numbers so only -1 and 0 and 1 occur
[1] = 12 h, 1 µM, compound concentration 1 uM, replicate 1
[2] = 12 h, 1 µM, compound concentration 1 uM, replicate 2
[3] = 12 h, 10 µM, compound concentration 10 uM, replicate 1
[4] = 12 h, 10 µM, compound concentration 10 uM, replicate 2
[5] = 24 h, 1 µM, compound concentration 1 uM, replicate 1
[6] = 24 h, 1 µM, compound concentration 1 uM, replicate 2
[7] = 24 h, 10 µM, compound concentration 10 uM, replicate 1
[8] = 24 h, 10 µM, compound concentration 10 uM, replicate 2
[9] = 48 h, 1 µM, compound concentration 1 uM, replicate 1
[10] = 48 h, 1 µM, compound concentration 1 uM, replicate 2
[11] = 48 h, 10 µM, compound concentration 10 uM, replicate 1
[12] = 48 h, 10 µM, compound concentration 10 uM, replicate 2

Structure (SMILES): CN1C(=O)[C@@H](NC(=O)c2cc3ccccc3[nH]2)N=C(c2ccccc2)c2ccccc21 [DEVAZEPIDE]
- Population Apoptotic (%) (HEK-293T; [1]): 49%
- Population Fragmented Nuclei (%) (HEK-293T; [1]): 9%
- Population Healthy Nuclei (%) (HEK-293T; [1]): 38%
- Population Hoechst High Intensity Objects (%) (HEK-293T; [1]): 11%
- Population Membrane Permeable-Phenotype (%) (HEK-293T; [1]): 8%
- Population Mitochondria Different-Phenotype (%) (HEK-293T; [1]): 73%
- Population Mitotic Cells (%) (HEK-293T; [1]): 50%
- Population Normal (%) (HEK-293T; [1]): 88%
- Population Pyknosed Nuclei (%) (HEK-293T; [1]): 52%
- Population Tubulin-Different-Phenotype (%) (HEK-293T; [1]): 50%
- Total Cell Count (HEK-293T; [1]): 314
- Population Apoptotic (%) (HEK-293T; [2]): 12%
- Population Fragmented Nuclei (%) (HEK-293T; [2]): 6%
- Population Healthy Nuclei (%) (HEK-293T; [2]): 36%
- Population Hoechst High Intensity Objects (%) (HEK-293T; [2]): 3%
- Population Membrane Permeable-Phenotype (%) (HEK-293T; [2]): 9%
- Population Mitochondria Different-Phenotype (%) (HEK-293T; [2]): 34%
- Population Mitotic Cells (%) (HEK-293T; [2]): 87%
- Population Normal (%) (HEK-293T; [2]): 96%
- Population Pyknosed Nuclei (%) (HEK-293T; [2]): 56%
- Population Tubulin-Different-Phenotype (%) (HEK-293T; [2]): 28%
- Total Cell Count (HEK-293T; [2]): 205
- Population Apoptotic (%) (HEK-293T; [3]): 58%
- Population Fragmented Nuclei (%) (HEK-293T; [3]): 11%
- Population Healthy Nuclei (%) (HEK-293T; [3]): 24%
- Population Hoechst High Intensity Objects (%) (HEK-293T; [3]): 15%
- Population Membrane Permeable-Phenotype (%) (HEK-293T; [3]): 5%
- Population Mitochondria Different-Phenotype (%) (HEK-293T; [3]): 88%
- Population Mitotic Cells (%) (HEK-293T; [3]): 41%
- Population Normal (%) (HEK-293T; [3]): 84%
- Population Pyknosed Nuclei (%) (HEK-293T; [3]): 63%
- Population Tubulin-Different-Phenotype (%) (HEK-293T; [3]): 76%
- Total Cell Count (HEK-293T; [3]): 287
- Population Apoptotic (%) (HEK-293T; [4]): 25%
- Population Fragmented Nuclei (%) (HEK-293T; [4]): 4%
- Population Healthy Nuclei (%) (HEK-293T; [4]): 34%
- Population Hoechst High Intensity Objects (%) (HEK-293T; [4]): 3%
- Population Membrane Permeable-Phenotype (%) (HEK-293T; [4]): 15%
- Population Mitochondria Different-Phenotype (%) (HEK-293T; [4]): 48%
- Population Mitotic Cells (%) (HEK-293T; [4]): 74%
- Population Normal (%) (HEK-293T; [4]): 96%
- Population Pyknosed Nuclei (%) (HEK-293T; [4]): 60%
- Population Tubulin-Different-Phenotype (%) (HEK-293T; [4]): 66%
- Total Cell Count (HEK-293T; [4]): 228
- Population Apoptotic (%) (HEK-293T; [5]): 48%
- Population Fragmented Nuclei (%) (HEK-293T; [5]): 11%
- Population Healthy Nuclei (%) (HEK-293T; [5]): 36%
- Population Hoechst High Intensity Objects (%) (HEK-293T; [5]): 13%
- Population Membrane Permeable-Phenotype (%) (HEK-293T; [5]): 3%
- Population Mitochondria Different-Phenotype (%) (HEK-293T; [5]): 67%
- Population Mitotic Cells (%) (HEK-293T; [5]): 51%
- Population Normal (%) (HEK-293T; [5]): 86%
- Population Pyknosed Nuclei (%) (HEK-293T; [5]): 51%
- Population Tubulin-Different-Phenotype (%) (HEK-293T; [5]): 52%
- Total Cell Count (HEK-293T; [5]): 327
- Population Apoptotic (%) (HEK-293T; [6]): 14%
- Population Fragmented Nuclei (%) (HEK-293T; [6]): 4%
- Population Healthy Nuclei (%) (HEK-293T; [6]): 57%
- Population Hoechst High Intensity Objects (%) (HEK-293T; [6]): 2%
- Population Membrane Permeable-Phenotype (%) (HEK-293T; [6]): 15%
- Population Mitochondria Different-Phenotype (%) (HEK-293T; [6]): 20%
- Population Mitotic Cells (%) (HEK-293T; [6]): 85%
- Population Normal (%) (HEK-293T; [6]): 97%
- Population Pyknosed Nuclei (%) (HEK-293T; [6]): 37%
- Population Tubulin-Different-Phenotype (%) (HEK-293T; [6]): 34%
- Total Cell Count (HEK-293T; [6]): 231
- Population Apoptotic (%) (HEK-293T; [7]): 56%
- Population Fragmented Nuclei (%) (HEK-293T; [7]): 16%
- Population Healthy Nuclei (%) (HEK-293T; [7]): 15%
- Population Hoechst High Intensity Objects (%) (HEK-293T; [7]): 17%
- Population Membrane Permeable-Phenotype (%) (HEK-293T; [7]): 5%
- Population Mitochondria Different-Phenotype (%) (HEK-293T; [7]): 91%
- Population Mitotic Cells (%) (HEK-293T; [7]): 43%
- Population Normal (%) (HEK-293T; [7]): 82%
- Population Pyknosed Nuclei (%) (HEK-293T; [7]): 67%
- Population Tubulin-Different-Phenotype (%) (HEK-293T; [7]): 91%
- Total Cell Count (HEK-293T; [7]): 284
- Population Apoptotic (%) (HEK-293T; [8]): 41%
- Population Fragmented Nuclei (%) (HEK-293T; [8]): 7%
- Population Healthy Nuclei (%) (HEK-293T; [8]): 46%
- Population Hoechst High Intensity Objects (%) (HEK-293T; [8]): 4%
- Population Membrane Permeable-Phenotype (%) (HEK-293T; [8]): 15%
- Population Mitochondria Different-Phenotype (%) (HEK-293T; [8]): 47%
- Population Mitotic Cells (%) (HEK-293T; [8]): 58%
- Population Normal (%) (HEK-293T; [8]): 95%
- Population Pyknosed Nuclei (%) (HEK-293T; [8]): 46%
- Population Tubulin-Different-Phenotype (%) (HEK-293T; [8]): 74%
- Total Cell Count (HEK-293T; [8]): 245
- Population Apoptotic (%) (HEK-293T; [9]): 50%
- Population Fragmented Nuclei (%) (HEK-293T; [9]): 15%
- Population Healthy Nuclei (%) (HEK-293T; [9]): 28%
- Population Hoechst High Intensity Objects (%) (HEK-293T; [9]): 16%
- Population Membrane Permeable-Phenotype (%) (HEK-293T; [9]): 6%
- Population Mitochondria Different-Phenotype (%) (HEK-293T; [9]): 48%
- Population Mitotic Cells (%) (HEK-293T; [9]): 50%
- Population Normal (%) (HEK-293T; [9]): 83%
- Population Pyknosed Nuclei (%) (HEK-293T; [9]): 55%
- Population Tubulin-Different-Phenotype (%) (HEK-293T; [9]): 41%
- Total Cell Count (HEK-293T; [9]): 356
- Population Apoptotic (%) (HEK-293T; [10]): 9%
- Population Fragmented Nuclei (%) (HEK-293T; [10]): 5%
- Population Healthy Nuclei (%) (HEK-293T; [10]): 74%
- Population Hoechst High Intensity Objects (%) (HEK-293T; [10]): 4%
- Population Membrane Permeable-Phenotype (%) (HEK-293T; [10]): 7%
- Population Mitochondria Different-Phenotype (%) (HEK-293T; [10]): 11%
- Population Mitotic Cells (%) (HEK-293T; [10]): 90%
- Population Normal (%) (HEK-293T; [10]): 95%
- Population Pyknosed Nuclei (%) (HEK-293T; [10]): 20%
- Population Tubulin-Different-Phenotype (%) (HEK-293T; [10]): 34%
- Total Cell Count (HEK-293T; [10]): 361
- Population Apoptotic (%) (HEK-293T; [11]): 66%
- Population Fragmented Nuclei (%) (HEK-293T; [11]): 24%
- Population Healthy Nuclei (%) (HEK-293T; [11]): 6%
- Population Hoechst High Intensity Objects (%) (HEK-293T; [11]): 22%
- Population Membrane Permeable-Phenotype (%) (HEK-293T; [11]): 7%
- Population Mitochondria Different-Phenotype (%) (HEK-293T; [11]): 100%
- Population Mitotic Cells (%) (HEK-293T; [11]): 33%
- Population Normal (%) (HEK-293T; [11]): 77%
- Population Pyknosed Nuclei (%) (HEK-293T; [11]): 69%
- Population Tubulin-Different-Phenotype (%) (HEK-293T; [11]): 84%
- Total Cell Count (HEK-293T; [11]): 276
- Population Apoptotic (%) (HEK-293T; [12]): 63%
- Population Fragmented Nuclei (%) (HEK-293T; [12]): 12%
- Population Healthy Nuclei (%) (HEK-293T; [12]): 44%
- Population Hoechst High Intensity Objects (%) (HEK-293T; [12]): 5%
- Population Membrane Permeable-Phenotype (%) (HEK-293T; [12]): 22%
- Population Mitochondria Different-Phenotype (%) (HEK-293T; [12]): 41%
- Population Mitotic Cells (%) (HEK-293T; [12]): 36%
- Population Normal (%) (HEK-293T; [12]): 94%
- Population Pyknosed Nuclei (%) (HEK-293T; [12]): 43%
- Population Tubulin-Different-Phenotype (%) (HEK-293T; [12]): 64%
- Total Cell Count (HEK-293T; [12]): 237
- Growth Rate (Fibroblast; 0 h, replicate number 1, timepoint 0 hours): 0
- Growth Rate (Fibroblast; 18 h, replicate number 1, timepoint 18 hours): 1
- Growth Rate (Fibroblast; 24 h, replicate number 1, timepoint 24 hours): 1
